Broadly, the ED50 is the midpoint of the dose-response relation.

The values that follow come from ChEMBL document CHEMBL3244080, “Structure-activity correlations for a series of antiallergy agents. Oxanilic, quinaldic, and benzopyran-2-carboxylic acids” (1978).

This assay deals with Rattus norvegicus. The assay can be described thus: Antiallergic activity in iv dosed Sprague-Dawley rat assessed as inhibition of egg albumin-induced passive cutaneous anaphylaxis. It counts as functional. Conditions: for ED50: Rattus norvegicus, Sprague-Dawley, iv. Put shortly:
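Rat passive cutaneous anaphylaxis; drug given iv as its tris(hydroxymethyl)aminomethane (THAM) salt solution at the moment of antigen challenge. Percent inhibition of the PCA reaction measured at three or more trial doses; ED50 = dose giving 50% inhibition of the anaphylactic reaction.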

Take `N#Cc1ccccc1NC(=O)C(=O)O`: the Activity_index is reported as 11.5 and the median effective dose (ED50) was 10.1 µmol/kg. The matching figures for `COc1ccc2nc(C(=O)O)cc(O)c2c1`: 9.4 and 82.2 µmol/kg. The matching figures for `O=C(O)c1cc(O)c2cccc(O)c2n1` [XANTHURENATE]: 9.1 and 114 µmol/kg. The matching figures for `Nc1ccc2nc(C(=O)O)cc(O)c2c1`: 9.9 and 48.3 µmol/kg.

In the case of `N#Cc1cc(C#N)cc(NC(=O)C(=O)O)c1`, the Activity_index is 14 and the ED50 came to 0.84 µmol/kg. In the case of `O=C(O)c1cc(=O)c2ccccc2[nH]1` [TRANSTORINE], the Activity_index is 10.1 and the ED50 amounted to 42.4 µmol/kg. For `N#Cc1cccc(NC(=O)C(=O)O)c1`, in that order: 12.6 and 3.38 µmol/kg. For `N#Cc1ccc(Cl)c(NC(=O)C(=O)O)c1`, in that order: 13.3 and 1.74 µmol/kg. For `Nc1ccc2oc(C(=O)O)cc(=O)c2c1`, in that order: 10 and 43.5 µmol/kg. For the compound `O=C(O)c1cc(=O)c2c(OCC(O)COc3cccc4oc(C(=O)O)cc(=O)c34)cccc2o1` [CROMOLYN SODIUM], the ED50 was found to be 6.1 µmol/kg. Turning to `O=C(O)c1cc(=O)c2cc([N+](=O)[O-])ccc2o1`, the Activity_index is reported as 11.9 and the ED50 stood at 6.48 µmol/kg. Consider `N#Cc1cc(NC(=O)C(=O)O)ccc1Cl`, for which the Activity_index was found to be 13.1 and the ED50 came out at 2.06 µmol/kg. For `O=C(O)C(=O)Nc1ccccc1`, in that order: 8.3 and 245 µmol/kg. For `N#Cc1ccc(NC(=O)C(=O)O)cc1`, in that order: 10.1 and 40.5 µmol/kg.
